Screening results deposited in PubChem by Broad Institute.
A selection: hits, their analogues and other compounds. The true share with any hit is near 5.8%.
Pf Dd2 inh: inhibitors of Plasmodium falciparum Dd2 growth. activity change, % at 10 µM. 94,000 tested, 2.3% active. P. falciparum Dd2 growth, SYBR Green, 72 h; active compounds read low; in the data active means activity change below about -80%
IDH1 mut inh: blocks human IDH1 R132H reductase activity | diaphorase/resazurin fluorescence, 60 min | AID 624101 | inhibition, % at 10 µM | 70,000 tested, 0.18% active | O75874; in the data active means inhibition above about 34%;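 further: 0% = DMSO and 100% = no enzyme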
KDM4C inh: blocks human GASC-1 (KDM4C) demethylase activity | Q9H3R0 | GST-KDM4C 2-372, H3K9me3 peptide, LANCE TR-FRET | inhibition, % at 12.5 µM | 96,000 tested, 0.15% active | AID 720574;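 active means mean replicate inhibition above about 25%, with at least 55% of replicates also reaching it, limit read from the data, passing the limit was not always enough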
Target sequence (Q9H3R0 2-372 limits assumed): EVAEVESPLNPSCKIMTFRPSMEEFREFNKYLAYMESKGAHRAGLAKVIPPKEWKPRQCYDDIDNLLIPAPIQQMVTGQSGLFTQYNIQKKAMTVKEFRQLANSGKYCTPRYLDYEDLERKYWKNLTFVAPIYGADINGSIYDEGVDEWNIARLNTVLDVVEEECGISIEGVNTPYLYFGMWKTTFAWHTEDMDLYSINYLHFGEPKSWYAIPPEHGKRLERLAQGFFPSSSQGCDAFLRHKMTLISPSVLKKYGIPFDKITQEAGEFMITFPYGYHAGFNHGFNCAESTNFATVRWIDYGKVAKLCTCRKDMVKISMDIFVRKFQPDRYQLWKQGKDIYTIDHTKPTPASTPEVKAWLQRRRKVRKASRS
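Material: GST-tagged GASC-1 (JMJD2C) catalytic fragment, aa 2-372 / Quantity: enzyme final amount 10 nM / Medium: HEPES buffer, pH 7.5, plus ascorbate / Doses: one test concentration per compound / Incubation: 30 min reaction, 60 min detection, RT / Measured by: LANCE TR-FRET / Read-out: inhibition from TR-FRET ratio decrease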
T cruzi growth: inhibitors of T. cruzi proliferation; T. cruzi beta-gal in NIH3T3, GalScreen luminescence, 90 h; inhibition, % at 8.34 µM; 77,000 tested, 5.9% active;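 active means mean inhibition above about 93%, with at least 55% of replicates each passing it, limit read from the data, passing the limit was not always enough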
Numbers without * were called inactive; . = no result shown.

SMILES	Pf Dd2 inh	IDH1 mut inh	KDM4C inh	T cruzi growth
COc1ccc(CN(C)C[C@@H]2Oc3ccc(NC(=O)CCCCCC(=O)Nc4ccccc4N)cc3CC(=O)N([C@@H](C)CO)C[C@@H]2C)cc1	-86.5*	.	1.6	.
O=C(c1cccnc1)N1CC(=O)N2[C@H](C1)[C@H](c1ccc(-c3ccc(F)cc3)cc1)[C@@H]2CO	-24.5	.	2.7	.
C[C@H](CO)N1C[C@H](C)[C@H](CN(C)Cc2ccc(C(F)(F)F)cc2)OCc2ccccc2-c2c(n(C)c3ccccc23)C1=O	-82.9*	.	-1.8	.
C[C@H]1CN([C@@H](C)CO)C(=O)c2cccc(NC(=O)CCCCCC(=O)Nc3ccccc3N)c2O[C@H]1CN(C)Cc1ccc(Cl)c(Cl)c1	-87.5*	-0.4	-2.3	.
O=C(/C=C/c1ccc(OCCCc2ccccc2)cc1)NO	.	-0.2	.	.
COc1ccc(NC(=O)Nc2ccc3c(c2)C(=O)N([C@@H](C)CO)C[C@H](C)[C@H](CN(C)S(=O)(=O)c2ccc(Cl)cc2)OCCCC[C@@H](C)O3)cc1	-86.5*	.	6.1	79.6
CN(C)c1ccc2c(c1)[C@@H]1C[C@H](CC(=O)N3CCCCC3)O[C@H](CO)[C@@H]1O2	29.6	.	45.6*	.
C[C@H](CO)N1C[C@H](C)[C@H](CN(C)S(=O)(=O)c2ccccc2)Oc2c(NC(=O)Nc3cccc4ccccc34)cccc2C1=O	3.5	-0.2	1.6	.
C[C@H](NC(=O)C[C@H]1C[C@@H]2c3cc(NS(=O)(=O)c4ccc(F)cc4)ccc3O[C@@H]2[C@H](CO)O1)c1ccccc1	-22.0	-0.1	0.3	22.8
CCC(=O)N1CCC2(CC1)CN(CC1CCCCC1)[C@H](CO)c1c2c2ccc(OC)cc2n1C	41.7	.	.	.
C[C@@H]1CN([C@H](C)CO)C(=O)c2cc(NC(=O)c3ccccc3)ccc2O[C@@H](C)CCCCO[C@H]1CN(C)S(=O)(=O)c1ccc(Cl)cc1	-85.0*	.	2.6	91.7
C[C@H]1CCCCO[C@@H](CN(C)Cc2ccc3c(c2)OCO3)[C@@H](C)CN([C@@H](C)CO)C(=O)c2cc(NC(=O)Nc3ccccc3)ccc2O1	-82.4*	.	0.8	94.2
C[C@H]1CN([C@@H](C)CO)C(=O)c2c(c3ccccc3n2C)-c2ccccc2CO[C@@H]1CN(C)Cc1ccccc1C(F)(F)F	-84.9*	.	-5.7	.
C[C@@H]1CCCCO[C@H](CN(C)C(=O)CCC(F)(F)F)[C@@H](C)CN([C@H](C)CO)C(=O)c2cc(NS(=O)(=O)c3ccc(Cl)cc3)ccc2O1	-22.0	.	5.3	87.9
C[C@@H]1CN([C@H](C)CO)S(=O)(=O)c2ccc(-c3ccc(F)cc3)cc2O[C@H]1CN(C)C(=O)C1CCCCC1	-73.0	.	-2.3	53.4
COCC#Cc1ccc(CC[C@H]2O[C@H]3CC[C@@H](CO)O[C@H]3C[C@@H]2n2cc(C3CC3)nn2)cc1	-89.4*	.	.	.
COC(=O)c1sccc1S(=O)(=O)Nc1ccc(-c2cn3c(n2)SCC3)cc1	.	-5.0	.	.
O=C(CSc1nnc(-c2ccc(Cl)cc2Cl)o1)Nc1ccc([N+](=O)[O-])cc1	.	0.2	.	.
CCCC#Cc1ccc2c(c1)O[C@H](CN(C)C(=O)c1ccccc1F)[C@H](C)CN([C@@H](C)CO)S2(=O)=O	-71.5	-0.5	-1.2	88.1
Cn1c(SCC(=O)Nc2ccccc2C(=O)Nc2ccccc2)nc2ccccc2c1=O	.	-0.1	.	.
C[C@H](CO)N1C[C@H](C)[C@@H](CN(C)C(=O)Cc2ccccn2)Oc2cc(C#Cc3ccccc3)ccc2S1(=O)=O	-73.3	1.7	3.5	68.1
CCC(=O)N1CC2(CCN(C(=O)Nc3ccccc3F)CC2)c2c([nH]c3cc(OC)ccc23)[C@@H]1CO	-85.3*	.	-0.1	.
COc1ccc(NC(=O)N(C)C[C@H]2OCCCC[C@H](C)Oc3ccc(NC(=O)c4ccccc4)cc3C(=O)N([C@@H](C)CO)C[C@H]2C)cc1	-89.0*	1.0	-1.0	.
CC(Oc1cccc(Cl)c1)c1nc(-c2cccnc2)no1 (centres undefined)	.	-0.5	.	.
COc1ccc(S(=O)(=O)N(C)C[C@@H]2OCCCC[C@H](C)Oc3ccc(NC(=O)c4ccccc4)cc3C(=O)N([C@H](C)CO)C[C@H]2C)cc1	-82.9*	.	-1.7	60.7
SMILES	Pf Dd2 inh	IDH1 mut inh	KDM4C inh	T cruzi growth
Cc1ccc(S(=O)(=O)N(C)C[C@H]2Oc3ccc(NC(=O)Cc4cn(C)c5ccccc45)cc3C(=O)N([C@H](C)CO)C[C@@H]2C)cc1	-83.4*	.	-2.7	25.7
Cc1ccc(-c2ccc(C3[C@@H]4CN(C(=O)Nc5ccc(C(F)(F)F)cc5)C[C@H]3N4)cc2)cc1 (some centres undefined)	-85.0*	.	-5.2	.
COc1ccc2c3c(n(C)c2c1)[C@H](CO)N(C(=O)C1CCC1)CC31CCN(Cc2cccc(F)c2)CC1	-84.4*	.	-2.9	.
COc1ccc(CN(C)C[C@@H]2Oc3ccc(NC(=O)Cc4cn(C)c5ccccc45)cc3C(=O)N([C@H](C)CO)C[C@H]2C)cc1	13.1	-30.9	-0.4	33.4
O=C(CSc1nnc(-c2ccccc2)o1)Nc1cccc(F)c1	.	-0.1	.	.
CC(C)CC#Cc1ccc2c(c1)O[C@@H](CN(C)C(=O)C1CCC1)[C@@H](C)CN([C@H](C)CO)S2(=O)=O	-44.1	0.1	-1.1	76.0
Cc1noc(C)c1NC(=O)Nc1ccc2c(c1)C(=O)N([C@H](C)CO)C[C@@H](C)[C@@H](CN(C)S(C)(=O)=O)O2	-91.6*	.	0.3	94.3
N#Cc1ccccc1NC(=O)COc1ccccc1[N+](=O)[O-]	.	-0.3	.	.
C[C@@H]1CN([C@H](C)CO)C(=O)c2cc(/C=C/c3ccccc3)cnc2O[C@@H]1CN(C)Cc1ccccc1	-19.4	0.0	0.5	84.1
CC(=O)N1CCCCN2[C@@H](CO)[C@H](c3ccc(C#Cc4ccccc4F)cc3)[C@@H]2C1	-4.4	.	-1.6	88.3
Cc1noc(C)c1S(=O)(=O)N(C)C[C@H]1OCCCC[C@@H](C)Oc2ccc(NC(=O)c3ccccc3)cc2C(=O)N([C@@H](C)CO)C[C@@H]1C	-84.0*	.	-0.5	34.9
C[C@@H]1CN([C@H](C)CO)C(=O)c2cc(NC(=O)Nc3ccccc3)ccc2O[C@@H](C)CCCCO[C@@H]1CN(C)Cc1ccc(Cl)c(Cl)c1	-85.1*	.	-0.2	70.0
C[C@@H]1CN([C@@H](C)CO)C(=O)c2cc(NC(=O)CCC(F)(F)F)ccc2O[C@@H](C)CCCCO[C@H]1CN(C)C(=O)Nc1cccc2ccccc12	-85.0*	0.8	0.7	60.3
C[C@@H]1CN([C@@H](C)CO)S(=O)(=O)c2ccc(-c3ccncc3)cc2O[C@H]1CN(C)Cc1ccc(Oc2ccccc2)cc1	-85.8*	7.6	3.9	54.1
Cc1ccc2oc(C(=O)Nc3sc4c(c3C(=O)NC3CCS(=O)(=O)C3)CCC4)c(C)c2c1 (centres undefined)	.	1.1	.	.
COc1ccc2c3c(n(C)c2c1)[C@H](CO)N(C(=O)Nc1ccc(F)cc1)CC31CCN(Cc2cccnc2)CC1	-90.4*	.	-0.3	.
CS(=O)(=O)Nc1ccc2oc3ncccc3c(=O)c2c1	.	-0.1	.	.
CN(C)CC(=O)N1CCCCN2[C@H](C1)[C@@H](c1ccc(-c3cccnc3)cc1)[C@@H]2CO	-30.1	.	0.4	64.5
O=C(c1ccc(F)cc1)N1CC[C@@H]2[C@H]1c1cc(C3=CCCCC3)ccc1N[C@@H]2CO	-0.3	.	-1.2	10.8
CCCNC(=O)N(C)C[C@@H]1Oc2cc(-c3cccnc3)ccc2S(=O)(=O)N([C@@H](C)CO)C[C@@H]1C	6.7	24.2	29.7*	-7.6
